Columns and labels:
[1] = folding enthalpy; higher = less favourable; fluorescence melt of hairpins on a sequencing array, two-state fit; conditions: sodium 0.088 M
Procedure, shortened: (§1)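 Folding enthalpy and melting temperature were estimated with bootstrapped two-state fits and combined across four replicates by inverse-variance weighting, with fitted temperatures raised by 9.35 °C to match UV melts. The data were Cy3 fluorescence of library hairpins, with annealed Cy3 and quencher oligos, on a sequenced MiSeq flow cell in 50 mM Na-HEPES pH 8.0, 25 mM NaCl, imaged in 2.5 °C steps up to 60 °C and normalised to pre-quench Cy3 and control constructs.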

[2] = melting temperature; fluorescence melt of hairpins on a sequencing array, two-state fit, raised by 9.35 °C to match UV melts; conditions: sodium 0.088 M
Procedure, shortened: as §1

Row | Sequence | folding enthalpy [1] [kcal/mol] | Tm [2] [°C]
1 | GATCAGCTCCTGATC ((((((...)))))) | -43.2 | 50
2 | GATCAGCTGCTGATC ((((((...)))))) | -47.7 | 50.7
3 | GATCAGCTGGCTGATC ((((((....)))))) | -34.1 | 64.4
4 | GATCAGCTGTCTGATC ((((((....)))))) | -38.9 | 50.3
5 | GATCAGCTTCCTGATC ((((((....)))))) | -44.1 | 49.6
6 | GATCAGGAACTGATC ((((((...)))))) | -39.4 | 60.6
7 | GATCAGGATCTGATC ((((((...)))))) | -32.1 | 48
8 | GATCAGGCAGCTGATC ((((((....)))))) | -34.2 | 52.4
9 | GATCAGGCTCCTGATC ((((((....)))))) | -42.8 | 52.5
10 | GATCAGGCTGCTGATC ((((((....)))))) | -46.2 | 50.4
11 | GATCAGGCTTCTGATC ((((((....)))))) | -37.1 | 50.3
12 | GATCAGGGACCTGATC ((((((....)))))) | -50.5 | 54.3
13 | GATCAGGGTACTGATC ((((((....)))))) | -41 | 55.5
14 | GATCAGGGTTCTGATC ((((((....)))))) | -42.1 | 50.8
15 | GATCAGGTCTCTGATC ((((((....)))))) | -50.3 | 53.4
16 | GATCAGGTGCCTGATC ((((((....)))))) | -37 | 51.6
17 | GATCAGGTGTCTGATC ((((((....)))))) | -40.2 | 50.9
18 | GATCAGTAACCTGATC ((((((....)))))) | -27.6 | 47.4
19 | GATCAGTAATCTGATC ((((((....)))))) | -36 | 48.6
20 | GATCAGTAGACTGATC ((((((....)))))) | -40.7 | 51.5
21 | GATCAGTCACTGATC ((((((...)))))) | -39.9 | 50.1
22 | GATCAGTCTTCTGATC ((((((....)))))) | -37.8 | 51.2
23 | GATCAGTGAACTGATC ((((((....)))))) | -36.2 | 52.6
24 | GATCAGTGATCTGATC ((((((....)))))) | -36.1 | 50.2

Row | Sequence | folding enthalpy [1] [kcal/mol] | Tm [2] [°C]
25 | GATCAGTGCCCTGATC ((((((....)))))) | -29.9 | 49.9
26 | GATCAGTTACCTGATC ((((((....)))))) | -37 | 50.9
27 | GATCAGTTCACTGATC ((((((....)))))) | -44.8 | 58.1
28 | GATCAGTTCCTGATC ((((((...)))))) | -42.9 | 50.9
29 | GATCAGTTGCCTGATC ((((((....)))))) | -41.1 | 51.4
30 | GATCAGTTGGCTGATC ((((((....)))))) | -43 | 54.3
31 | GATCAGTTGTCTGATC ((((((....)))))) | -39.2 | 50.5
32 | GATCATAAATATGATC ((((((....)))))) | -41.4 | 45.2
33 | GATCATAACAATGATC ((((((....)))))) | -32.1 | 47
34 | GATCATAATCATGATC ((((((....)))))) | -32.1 | 46.2
35 | GATCATAGAAATGATC ((((((....)))))) | -29.4 | 41.7
36 | GATCATAGAATGATC ((((((...)))))) | -36 | 48
37 | GATCATAGATATGATC ((((((....)))))) | -33.6 | 47.3
38 | GATCATAGCAATGATC ((((((....)))))) | -40.3 | 47.4
39 | GATCATAGCCATGATC ((((((....)))))) | -44.5 | 47.5
40 | GATCATAGTAATGATC ((((((....)))))) | -37.2 | 47.3
41 | GATCATAGTCATGATC ((((((....)))))) | -32.9 | 47.2
42 | GATCATATACATGATC ((((((....)))))) | -32.9 | 48.1
43 | GATCATATTAATGATC ((((((....)))))) | -34.1 | 47.9
44 | GATCATATTCATGATC ((((((....)))))) | -37.3 | 47.8
45 | GATCATCACCATGATC ((((((....)))))) | -36.1 | 46.8
46 | GATCATCATCATGATC ((((((....)))))) | -34.8 | 45
47 | GATCATCCCCATGATC ((((((....)))))) | -34.9 | 46.2
48 | GATCATCCTATGATC ((((((...)))))) | -33.1 | 48.3

— the array DNA melting data of Ke et al. (doi:10.1101/2024.01.08.574731)
